From ChEMBL document CHEMBL1121632, “Oxime and dithiolane derivatives of 5-formyl-2'-deoxyuridine and their 5'-phosphates: antiviral effects and thymidylate synthetase inhibition” (J Med Chem, 1980)
Converted amounts (≈) assume the structure as drawn.

Columns and labels:
[1] = Minimum Cytotoxic concentration in primary rabbit kidney (PRK); assay type: tissue-based, Oryctolagus cuniculus; details: primary rabbit kidney (PRK) cells
How it was run: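 Primary rabbit kidney cell cultures, the same cells used for the virus cytopathogenicity assays, were exposed to the compound. Cytotoxicity was read as the lowest concentration causing a microscopically visible change in cell morphology.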

[2] = Concentration required to reduce [1,2-H]dUrd incorporation into DNA in primary rabbit kidney (PRK); assay type: functional; details: Oryctolagus cuniculus; read-out: ID50 (the source's name)
How it was run: (§1)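 PRK cell cultures (10^5 cells per well) were pulsed with 2'-deoxy[1',2'-3H]uridine (42 Ci/mmol) at 0.25 μCi, or 6 pmol, per well. Compound concentration cutting label incorporation into cellular DNA by 50% was taken as ID50.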

[3] = Concentration required to reduce HSV-2 Lyons virus induced cytogenicity in primary rabbit kidney (PRK); Range is 2-4; assay type: functional; details: Oryctolagus cuniculus; read-out: ID50 (the source's name)
[4] = Concentration required to reduce HSV-1 KOS virus induced cytogenicity in primary rabbit kidney (PRK); Range is 1-2; assay type: functional; details: Oryctolagus cuniculus; read-out: ID50 (the source's name)
[5] = Concentration required to reduce HSV-1 McIntyre virus induced cytogenicity in primary rabbit kidney (PRK); assay type: functional; details: Oryctolagus cuniculus, read-out: ID50 (the source's name)
[6] = Concentration required to reduce virus HSV-2G induced cytogenicity in primary rabbit kidney (PRK); Range is 1-2; assay type: functional; details: Oryctolagus cuniculus; read-out: ID50 (the source's name)
[7] = Concentration required to reduce vaccinia virus induced cytogenicity in primary rabbit kidney (PRK); Range is 0.1-0.2; assay type: functional; details: Oryctolagus cuniculus; read-out: ID50 (the source's name)
[8] = Concentration required to reduce [Me-H]dThd incorporation into DNA in primary rabbit kidney (PRK); assay type: functional; details: Oryctolagus cuniculus, read-out: ID50 (the source's name)
How it was run: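 [methyl-3H]dThd incorporation into DNA of primary rabbit kidney cell cultures was measured with test compound present. ID50 is the concentration reducing dThd incorporation into DNA by 50%.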

[9] = Concentration required to reduce HV2 196 virus induced cytogenicity in primary rabbit kidney (PRK); Range is 1-4; assay type: functional; details: Oryctolagus cuniculus; read-out: ID50 (the source's name)
[10] = Ratio of ID50 for [Me-H]dThd to ID50 for [1,2-H]dUrd; assay type: functional
How it was run: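 The ratio is the ID50 for [Me-3H]dThd incorporation divided by the ID50 for [1',2'-3H]dUrd incorporation into PRK cell DNA. Each ID50 is the concentration giving 50% reduction of incorporation. The ratio is treated as a parameter for selective in vivo thymidylate synthetase inhibition.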

[11] = Concentration required to reduce HSV-1 F virus induced cytogenicity in primary rabbit kidney (PRK); Range is 1-2; assay type: functional; details: Oryctolagus cuniculus; read-out: ID50 (the source's name)
[12] = Concentration required to reduce HV2 196 virus induced cytogenicity in primary rabbit kidney (PRK); assay type: functional; details: Oryctolagus cuniculus; read-out: ID50 (the source's name)
[13] = Concentration required to reduce HSV-1 KOS virus induced cytogenicity in primary rabbit kidney (PRK); assay type: functional; details: Oryctolagus cuniculus; read-out: ID50 (the source's name)
[14] = Concentration required to reduce virus HSV-2G induced cytogenicity in primary rabbit kidney (PRK); assay type: functional; details: Oryctolagus cuniculus; read-out: ID50 (the source's name)
[15] = Concentration required to reduce HSV-1 F virus induced cytogenicity in primary rabbit kidney (PRK); assay type: functional; details: Oryctolagus cuniculus; read-out: ID50 (the source's name)
[16] = Concentration required to reduce HSV-2 Lyons virus induced cytogenicity in primary rabbit kidney (PRK); assay type: functional; details: Oryctolagus cuniculus; read-out: ID50 (the source's name)
[17] = Concentration required to reduce [1,2-H]dUrd incorporation into DNA in n primary rabbit kidney (PRK); assay type: functional; details: Oryctolagus cuniculus; read-out: ID50 (the source's name); how it was run: as §1
[18] = Concentration required to reduce vaccinia virus induced cytogenicity in primary rabbit kidney (PRK); assay type: functional; details: Oryctolagus cuniculus; read-out: ID50 (the source's name)

| Structure (SMILES) | MCC [1] | IC50 [2] | IC50 [3] | IC50 [4] | IC50 [5] | IC50 [6] | IC50 [7] | IC50 [8] | IC50 [9] | Ratio [10] | IC50 [11] | IC50 [12] | IC50 [13] | IC50 [14] | IC50 [15] | IC50 [16] | IC50 [17] | IC50 [18] |
| --- | --- | --- | --- | --- | --- | --- | --- | --- | --- | --- | --- | --- | --- | --- | --- | --- | --- | --- |
| O=Cc1cn([C@H]2C[C@H](O)[C@@H](CO)O2)c(=O)[nH]c1=O | 4 µg/mL | 0.2 µg/mL (≈ 0.781 µM) | 2 µg/mL (≈ 7.81 µM) | 1 µg/mL (≈ 3.9 µM) | 0.7 µg/mL (≈ 2.73 µM) | 1 µg/mL (≈ 3.9 µM) | 0.1 µg/mL (≈ 0.39 µM) | 75 µg/mL (≈ 293 µM) | 1 µg/mL (≈ 3.9 µM) | 375 | 1 µg/mL (≈ 3.9 µM) | – | – | – | – | – | – | – |
| O=c1[nH]c(=O)n([C@H]2C[C@H](O)[C@@H](CO)O2)cc1C1SCCS1 | > 400 µg/mL | – | – | – | 300 µg/mL (≈ 903 µM) | – | – | 100 µg/mL (≈ 301 µM) | – | 1 | – | 300 µg/mL (≈ 903 µM) | 300 µg/mL (≈ 903 µM) | 200 µg/mL (≈ 602 µM) | 150 µg/mL (≈ 451 µM) | > 400 µg/mL | 100 µg/mL (≈ 301 µM) | 200 µg/mL (≈ 602 µM) |
| O=c1[nH]c(=O)n([C@H]2C[C@H](O)[C@@H](CO)O2)cc1/C=N/O | 100 µg/mL | 7.5 µg/mL (≈ 27.7 µM) | – | – | 0.7 µg/mL (≈ 2.58 µM) | – | – | 300 µg/mL (≈ 1110 µM) | – | 40 | – | 20 µg/mL (≈ 73.7 µM) | 0.7 µg/mL (≈ 2.58 µM) | 7 µg/mL (≈ 25.8 µM) | 1 µg/mL (≈ 3.69 µM) | 20 µg/mL (≈ 73.7 µM) | – | 10 µg/mL (≈ 36.9 µM) |
